Values after ≈ are worked out from the molar mass of the structure shown. Active and inactive are the calls of the source. The rule behind the calls is not given here.
Key:
[1] = test system: Mus musculus; test: Antiinflammatory activity in C57BL/6 mouse model of poly(I:C)-induced acute airway inflammation assessed as decrease in H3K122Ac accumulation in lung tissue at 10 mg/kg, po administered 1 day prior to poly(I:C) stimulation by immunofluorescence analysis; type: functional, organism-based
Summary of the method: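 Same mouse model: 10 mg/kg po one day before, plus a second dose with intranasal poly(I:C) (300 μg). Lungs collected one day later. H3K122Ac detected by immunofluorescence on paraffin lung sections and quantified as fold change in total fluorescence intensity.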

[2] = Clearance in rat at 10 mg/kg, iv; type: ADME, organism-based; details: in vivo
[3] = target: CREB-binding protein (Homo sapiens, UniProt Q92793); test: Binding affinity CBP (unknown origin) incubated for 1 hr by TR-FRET assay
Sequence of CREB-binding protein (Q92793 whole entry): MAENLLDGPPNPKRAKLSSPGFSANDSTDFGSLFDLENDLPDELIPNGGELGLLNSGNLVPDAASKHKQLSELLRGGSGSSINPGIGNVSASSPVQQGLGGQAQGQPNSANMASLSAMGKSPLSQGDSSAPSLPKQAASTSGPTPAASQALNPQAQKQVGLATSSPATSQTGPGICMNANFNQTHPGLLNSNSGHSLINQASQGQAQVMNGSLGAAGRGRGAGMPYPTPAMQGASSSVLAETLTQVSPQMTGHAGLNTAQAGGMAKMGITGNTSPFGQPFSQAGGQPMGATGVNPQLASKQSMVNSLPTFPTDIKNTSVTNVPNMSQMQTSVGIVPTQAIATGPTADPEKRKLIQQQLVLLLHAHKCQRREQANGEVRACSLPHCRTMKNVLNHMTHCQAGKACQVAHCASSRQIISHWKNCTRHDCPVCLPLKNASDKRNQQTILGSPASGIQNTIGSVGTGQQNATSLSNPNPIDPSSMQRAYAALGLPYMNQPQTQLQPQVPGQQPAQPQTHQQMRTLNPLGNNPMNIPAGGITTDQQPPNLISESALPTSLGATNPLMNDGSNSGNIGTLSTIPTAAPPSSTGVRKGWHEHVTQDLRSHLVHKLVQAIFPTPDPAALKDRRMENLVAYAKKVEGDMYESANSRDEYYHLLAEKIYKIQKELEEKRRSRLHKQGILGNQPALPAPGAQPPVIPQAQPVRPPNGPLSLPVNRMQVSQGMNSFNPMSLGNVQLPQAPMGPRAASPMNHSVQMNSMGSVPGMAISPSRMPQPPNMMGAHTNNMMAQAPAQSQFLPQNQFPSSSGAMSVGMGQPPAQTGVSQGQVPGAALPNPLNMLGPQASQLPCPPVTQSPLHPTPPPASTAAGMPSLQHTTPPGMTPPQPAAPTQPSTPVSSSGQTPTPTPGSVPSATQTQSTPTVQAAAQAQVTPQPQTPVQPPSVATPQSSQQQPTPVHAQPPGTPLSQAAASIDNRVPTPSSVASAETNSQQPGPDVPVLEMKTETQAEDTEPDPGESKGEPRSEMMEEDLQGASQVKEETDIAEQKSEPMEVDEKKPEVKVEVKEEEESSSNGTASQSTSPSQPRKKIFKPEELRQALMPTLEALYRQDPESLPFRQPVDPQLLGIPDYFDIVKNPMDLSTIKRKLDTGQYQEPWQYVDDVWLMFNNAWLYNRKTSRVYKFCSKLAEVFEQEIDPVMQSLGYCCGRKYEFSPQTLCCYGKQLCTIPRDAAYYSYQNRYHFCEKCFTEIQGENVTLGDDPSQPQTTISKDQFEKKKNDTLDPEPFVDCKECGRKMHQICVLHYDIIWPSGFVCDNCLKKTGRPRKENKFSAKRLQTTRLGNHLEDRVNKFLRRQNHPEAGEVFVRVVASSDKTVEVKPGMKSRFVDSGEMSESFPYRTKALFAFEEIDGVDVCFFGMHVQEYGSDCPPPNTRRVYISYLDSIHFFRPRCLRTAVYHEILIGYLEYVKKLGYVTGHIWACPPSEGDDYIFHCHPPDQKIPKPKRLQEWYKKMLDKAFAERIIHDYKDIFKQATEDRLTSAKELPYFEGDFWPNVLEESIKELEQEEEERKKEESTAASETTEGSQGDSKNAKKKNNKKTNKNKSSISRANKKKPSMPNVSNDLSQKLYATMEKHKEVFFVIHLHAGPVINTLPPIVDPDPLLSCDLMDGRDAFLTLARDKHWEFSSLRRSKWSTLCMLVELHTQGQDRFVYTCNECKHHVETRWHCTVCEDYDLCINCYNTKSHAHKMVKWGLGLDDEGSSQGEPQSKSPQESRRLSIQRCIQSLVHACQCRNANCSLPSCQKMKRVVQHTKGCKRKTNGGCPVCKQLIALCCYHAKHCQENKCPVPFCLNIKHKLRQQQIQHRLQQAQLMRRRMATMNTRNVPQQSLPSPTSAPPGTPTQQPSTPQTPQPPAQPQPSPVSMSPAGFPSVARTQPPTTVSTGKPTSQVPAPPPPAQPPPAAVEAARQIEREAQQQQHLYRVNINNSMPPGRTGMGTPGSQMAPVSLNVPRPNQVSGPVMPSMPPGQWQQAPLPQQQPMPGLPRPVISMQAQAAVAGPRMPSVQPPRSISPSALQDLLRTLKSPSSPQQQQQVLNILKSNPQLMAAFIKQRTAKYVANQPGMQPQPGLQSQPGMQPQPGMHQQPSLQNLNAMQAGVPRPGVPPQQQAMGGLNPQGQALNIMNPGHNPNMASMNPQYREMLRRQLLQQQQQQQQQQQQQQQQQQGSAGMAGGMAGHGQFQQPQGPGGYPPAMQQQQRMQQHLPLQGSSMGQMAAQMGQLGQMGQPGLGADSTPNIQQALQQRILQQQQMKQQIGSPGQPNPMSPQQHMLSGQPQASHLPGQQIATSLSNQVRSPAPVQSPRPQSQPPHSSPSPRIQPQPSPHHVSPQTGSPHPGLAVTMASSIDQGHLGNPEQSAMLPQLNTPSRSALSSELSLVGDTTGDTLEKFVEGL

[4] = target: T1, Bromodomain-containing protein 4 (Homo sapiens, UniProt O60885)
[5] = test system: Bromodomain-containing protein 4 (Homo sapiens), O60885 [E151A]
[6] = Antiinflammatory activity in human SAEC assessed as inhibition of Poly(I:C) induced IL-6 expression pretreated for 24 hrs followed by Poly(I:C) addition for 4 hrs by qRT-PCR analysis; type: functional, cell-based
Summary of the method: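 Poly(I:C) 10 μg/mL then added for 4 h. CIG5 or IL-6 mRNA measured by qRT-PCR (ΔΔCt, PPIA normalized). IC50 from a four-parameter fit, mean ± SD of three independent runs.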

[7] = test system: Bromodomain-containing protein 4 (Homo sapiens), O60885 [E151A]; remark: listed apart in the source
[8] = AUC (0 to t) in rat at 20 mg/kg, po; type: ADME, organism-based; design: dose 20 mg/kg; details: in vivo
[9] = target: T1, Bromodomain-containing protein 4; remark: listed apart in the source
[10] = Half life in rat at 20 mg/kg, po; type: ADME, organism-based; details: in vivo
[11] = test system: Mus musculus; test: Antiinflammatory activity in C57BL/6 mouse model of poly(I:C)-induced acute airway inflammation assessed as decrease in KC level in BALF at 10 mg/kg, po administered 1 day prior to poly(I:C) stimulation; type: functional, organism-based
[12] = test system: Mus musculus; test: Antiinflammatory activity in C57BL/6 mouse model of poly(I:C)-induced acute airway inflammation assessed as decrease in IL-6 level in BALF at 10 mg/kg, po administered 1 day prior to poly(I:C) stimulation; type: functional, organism-based
[13] = Cmax in rat at 20 mg/kg, po; type: ADME, organism-based; design: route oral, dose 20 mg/kg; details: in vivo
[14] = test system: Mus musculus; test: Antiinflammatory activity in C57BL/6 mouse model of poly(I:C)-induced acute airway inflammation assessed as decrease in MCP-1 level in BALF at 10 mg/kg, po administered 1 day prior to poly(I:C) stimulation; type: functional, organism-based
[15] = target: T2, Bromodomain testis-specific protein (Homo sapiens, UniProt Q58F21); test: Binding affinity BRDT BD1 (unknown origin) incubated for 1 hr by TR-FRET assay
[16] = test system: Mus musculus; test: Antiinflammatory activity in C57BL/6 mouse model of poly(I:C)-induced acute airway inflammation assessed as decrease in IL-6 gene expression in lung tissue at 10 mg/kg, po administered 1 day prior to poly(I:C) stimulation; type: functional, organism-based
[17] = AUC (0 to t) in rat at 10 mg/kg, iv; type: ADME, organism-based; design: dose 10 mg/kg; details: in vivo
[18] = test system: Mus musculus; test: Antiinflammatory activity in C57BL/6 mouse model of poly(I:C)-induced acute airway inflammation assessed as inhibition of neutrophilic inflammation around medium sized airways at 10 mg/kg, po administered 1 day prior to poly(I:C) stimulation by H and E staining based analysis; type: functional; design: scale not given: the % may be the effect or the level left
[19] = target: Bromodomain-containing protein 3 (Homo sapiens, UniProt Q15059); test: Binding affinity BRD3 BD1 (unknown origin) incubated for 1 hr by TR-FRET assay
Sequence of Bromodomain-containing protein 3 (Q15059 whole entry): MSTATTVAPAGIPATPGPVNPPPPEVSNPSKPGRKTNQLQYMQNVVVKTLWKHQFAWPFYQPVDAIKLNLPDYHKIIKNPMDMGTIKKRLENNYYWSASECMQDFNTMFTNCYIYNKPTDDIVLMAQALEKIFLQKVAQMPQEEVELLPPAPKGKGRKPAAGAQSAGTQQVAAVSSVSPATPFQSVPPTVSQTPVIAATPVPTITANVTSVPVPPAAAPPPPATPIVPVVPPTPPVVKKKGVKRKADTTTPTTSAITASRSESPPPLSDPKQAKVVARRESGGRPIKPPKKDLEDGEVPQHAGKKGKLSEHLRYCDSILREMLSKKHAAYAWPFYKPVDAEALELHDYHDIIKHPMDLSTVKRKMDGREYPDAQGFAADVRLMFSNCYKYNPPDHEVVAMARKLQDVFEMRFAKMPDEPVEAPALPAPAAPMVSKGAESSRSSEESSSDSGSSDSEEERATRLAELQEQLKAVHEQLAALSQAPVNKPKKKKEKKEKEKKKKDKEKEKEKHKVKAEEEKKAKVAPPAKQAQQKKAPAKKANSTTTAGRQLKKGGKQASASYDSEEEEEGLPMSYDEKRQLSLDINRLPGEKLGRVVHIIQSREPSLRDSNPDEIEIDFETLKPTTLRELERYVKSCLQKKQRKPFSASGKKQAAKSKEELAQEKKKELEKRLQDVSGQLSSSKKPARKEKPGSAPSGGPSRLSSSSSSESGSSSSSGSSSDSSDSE

[20] = Aqueous solubility of the compound after 24 hrs by HPLC analysis; type: physicochemical; details: buffer
Summary of the method: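 Compound suspended in water and shaken 24 h at 25 °C, then centrifuged and filtered. Supernatant analyzed by C18 reverse-phase HPLC with one-point calibration against solutions of known concentration.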

[21] = test system: Mus musculus; test: Antiinflammatory activity in C57BL/6 mouse model of poly(I:C)-induced acute airway inflammation assessed as decrease in RANTES level in BALF at 10 mg/kg, po administered 1 day prior to poly(I:C) stimulation; type: functional, organism-based
[22] = target: T1, Bromodomain-containing protein 4; remark: listed apart in the source
[23] = test system: Mus musculus; test: Antiinflammatory activity in C57BL/6 mouse model of poly(I:C)-induced acute airway inflammation assessed as decrease in KC gene expression in lung tissue at 10 mg/kg, po administered 1 day prior to poly(I:C) stimulation; type: functional, organism-based
[24] = test system: Bromodomain-containing protein 4 (Homo sapiens), O60885 [E151A]; remark: listed apart in the source
[25] = target: T1, Bromodomain-containing protein 4; remark: listed apart in the source
[26] = target: Bromodomain-containing protein 2 (Homo sapiens, UniProt P25440); test: Binding affinity BRD2 BD1 (unknown origin) incubated for 1 hr by TR-FRET assay
Sequence of Bromodomain-containing protein 2 (P25440 whole entry): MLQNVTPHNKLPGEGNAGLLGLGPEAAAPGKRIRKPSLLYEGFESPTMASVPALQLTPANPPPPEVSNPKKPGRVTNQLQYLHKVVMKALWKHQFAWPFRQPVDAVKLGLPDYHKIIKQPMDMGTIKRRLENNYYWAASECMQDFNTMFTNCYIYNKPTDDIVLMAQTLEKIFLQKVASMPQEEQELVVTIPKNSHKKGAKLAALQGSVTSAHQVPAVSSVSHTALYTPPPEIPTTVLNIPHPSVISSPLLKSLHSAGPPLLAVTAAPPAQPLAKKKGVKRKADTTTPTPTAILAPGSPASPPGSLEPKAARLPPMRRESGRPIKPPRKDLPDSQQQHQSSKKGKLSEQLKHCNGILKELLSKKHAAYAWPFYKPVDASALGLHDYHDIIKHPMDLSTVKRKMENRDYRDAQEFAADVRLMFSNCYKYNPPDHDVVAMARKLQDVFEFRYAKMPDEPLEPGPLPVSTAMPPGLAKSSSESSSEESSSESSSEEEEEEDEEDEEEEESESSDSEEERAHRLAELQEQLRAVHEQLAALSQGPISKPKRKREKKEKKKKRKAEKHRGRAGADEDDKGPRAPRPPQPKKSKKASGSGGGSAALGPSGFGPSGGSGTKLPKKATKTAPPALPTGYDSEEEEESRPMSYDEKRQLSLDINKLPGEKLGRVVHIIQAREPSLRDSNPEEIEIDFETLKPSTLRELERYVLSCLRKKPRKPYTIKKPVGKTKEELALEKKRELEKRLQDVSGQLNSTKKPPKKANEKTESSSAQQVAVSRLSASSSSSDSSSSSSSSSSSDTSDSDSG
Summary of the method: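 Commercial TR-FRET kit with recombinant BRD2 bromodomain. Inhibitor at 0.01 nM–100 μM, 1 h at room temperature. Excitation 340 nm; 670/620 nm emission ratio read with 100 μs delay. IC50 from a four-parameter fit, mean of three runs.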

[27] = target: T1, Bromodomain-containing protein 4; remark: listed apart in the source
[28] = test system: SAEC; test: Antiinflammatory activity in human SAEC assessed as decrease in H3K122Ac accumulation by immunofluorescence analysis; type: functional, cell-based
Summary of the method: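 Immortalized human small airway epithelial cells stimulated with poly(I:C) at 10 μg/mL. H3K122Ac detected by immunofluorescence and quantified as fold change in total fluorescence intensity.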

[29] = test system: Mus musculus; test: Antiinflammatory activity in C57BL/6 mouse model of poly(I:C)-induced acute airway inflammation assessed as decrease in neutrophils level in BALF at 10 mg/kg, po administered 1 day prior to poly(I:C) stimulation; type: functional, organism-based
[30] = target: T1, Bromodomain-containing protein 4; remark: listed apart in the source
[31] = target: T1, Bromodomain-containing protein 4; remark: listed apart in the source
[32] = target: T1, Bromodomain-containing protein 4; test: Binding affinity to wild type human BRD4 BD1 (42 to168 residues) expressed in bacterial competent cells assessed as increase in thermal stability by thermal shift assay
[33] = test system: Mus musculus; test: Antiinflammatory activity in C57BL/6 mouse model of poly(I:C)-induced acute airway inflammation assessed as decrease in total cells level in BALF at 10 mg/kg, po administered 1 day prior to poly(I:C) stimulation; type: functional, organism-based
[34] = target: T2, Bromodomain testis-specific protein; test: Binding affinity BRDT BD2 (unknown origin) incubated for 1 hr by TR-FRET assay

## O=C(Nc1ccc(C(F)(F)F)cc1)Nc1ccc(S(=O)(=O)N2CCC[C@H]2CN2CCOCC2)cc1
[1]
  Activity: Active
[2]
  clearance: 75 mL/min/kg
[3]
  IC50: > 10000 nM
[4]
  ΔTm: 0.8 °C
[5]
  ΔTm: 0.7 °C
[6]
  IC50: 370 nM
[7]
  ΔTm: 0.9 °C
[8]
  AUC(0-t): 602 ng·h/mL
[9]
  ΔTm: 0.9 °C
[10]
  half-life: 3.7 h
[11]
  Activity: inactive
[12]
  Activity: inactive
[13]
  Cmax: 86.9 ng/mL
[14]
  Activity: inactive
[15]
  IC50: 2420 nM
[16]
  Activity: inactive
[17]
  AUC(0-t): 2170 ng·h/mL
[18]
  Activity: 100%
[19]
  IC50: 2180 nM
[20]
  solubility: 3500 µg/mL (≈ 6.83 mM)
[21]
  Activity: inactive
[22]
  ΔTm: 15.7 °C
[23]
  Activity: inactive
[24]
  ΔTm: 0.5 °C
[25]
  ΔTm: 15.8 °C
[26]
  IC50: 835 nM
[27]
  ΔTm: 4.5 °C
[28]
  Activity: Active
[29]
  Activity: Active
[30]
  ΔTm: 5.8 °C
[31]
  ΔTm: 15.5 °C
[32]
  Activity: Dose-Dependent Effect
[33]
  Activity: Active
[34]
  IC50: 1900 nM

Source: ChEMBL document CHEMBL5042517, “Discovery, X-ray Crystallography, and Anti-inflammatory Activity of Bromodomain-containing Protein 4 (BRD4) BD1 Inhibitors Targeting a Distinct New Binding Site” (J Med Chem, 2022)
